The record followed here is ChEMBL document CHEMBL1135429, “Arylaminoethyl amides as novel non-covalent cathepsin K inhibitors” (J Med Chem, 2002).

In one experiment the target is Cathepsin S (Homo sapiens, UniProt P25774). The experiment can be described thus: Inhibition of recombinant human cathepsin S in a fluorescence assay. The gist of the method: (§1)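 Each recombinant human enzyme (cathepsin K, L or S) was assayed separately. IC50 values are the mean of two independent experiments, each performed in duplicate.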
The next experiment deals with Procathepsin L (Homo sapiens, UniProt P07711). Put plainly: Inhibition of recombinant human cathepsin L in a fluorescence assay. The gist of the method:
as §1

For the next experiment, the target named is T1, Cathepsin K (Homo sapiens, UniProt P43235).
T1 sequence (P43235 whole entry): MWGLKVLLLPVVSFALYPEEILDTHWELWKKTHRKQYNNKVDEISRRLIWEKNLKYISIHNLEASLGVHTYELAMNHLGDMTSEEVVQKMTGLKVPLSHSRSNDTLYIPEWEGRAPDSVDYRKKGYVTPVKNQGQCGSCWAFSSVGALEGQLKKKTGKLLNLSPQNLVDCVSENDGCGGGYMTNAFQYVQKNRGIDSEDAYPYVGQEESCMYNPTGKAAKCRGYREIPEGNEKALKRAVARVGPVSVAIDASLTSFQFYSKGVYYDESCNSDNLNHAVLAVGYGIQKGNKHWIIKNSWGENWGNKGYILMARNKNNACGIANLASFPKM
Put plainly: Inhibition of recombinant human cathepsin K in fluorescence assay. The gist of the method: as §1

Experiment [1] has as its target Cathepsin K (Oryctolagus cuniculus). Put plainly: Eq. constant (Ki) for inhibition of Cathepsin K was determined by progress curves, following hydrolysis of Z-Phe-Arg- Amc in the absence and presence of compound.

Sequence of Cathepsin S (P25774 whole entry): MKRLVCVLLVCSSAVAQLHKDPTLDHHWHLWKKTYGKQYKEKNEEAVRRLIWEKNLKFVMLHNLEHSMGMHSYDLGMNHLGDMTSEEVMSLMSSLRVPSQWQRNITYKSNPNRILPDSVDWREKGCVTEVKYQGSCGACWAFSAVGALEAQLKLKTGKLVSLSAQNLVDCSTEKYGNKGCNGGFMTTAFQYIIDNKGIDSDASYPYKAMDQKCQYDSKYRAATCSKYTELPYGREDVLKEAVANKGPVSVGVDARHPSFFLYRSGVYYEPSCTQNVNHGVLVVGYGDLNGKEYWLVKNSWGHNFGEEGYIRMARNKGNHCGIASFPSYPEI
Sequence of Procathepsin L (P07711 whole entry): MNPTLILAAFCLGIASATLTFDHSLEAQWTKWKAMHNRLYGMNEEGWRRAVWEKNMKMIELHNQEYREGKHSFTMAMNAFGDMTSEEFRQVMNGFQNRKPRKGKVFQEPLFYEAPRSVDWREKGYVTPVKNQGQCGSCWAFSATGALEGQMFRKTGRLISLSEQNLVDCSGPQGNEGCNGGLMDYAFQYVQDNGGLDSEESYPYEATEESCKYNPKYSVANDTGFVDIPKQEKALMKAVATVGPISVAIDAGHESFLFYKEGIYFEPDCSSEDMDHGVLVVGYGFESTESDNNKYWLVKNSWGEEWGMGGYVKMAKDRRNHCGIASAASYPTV

The term IC50 denotes the concentration at which inhibition is half-maximal. As to `COc1ccc(NCCNC(=O)[C@H](CC(C)C)NC(=O)c2ccc(C(C)C)cc2)cc1`, the IC50 was 5700 nM on Cathepsin S, 50 nM at Procathepsin L and < 3 nM at Cathepsin K.
In the case of `COc1ccc(NCCNC(=O)[C@H](CC(C)C)NC(=O)c2ncn(-c3ccccc3Cl)n2)cc1`, the IC50 turned out to be 1900 nM on Cathepsin S, 2300 nM at Procathepsin L and 6 nM on Cathepsin K.
The like results for `COc1ccc(NCCNC(=O)[C@H](CC(C)C)NC(=O)c2ccc(C(C)C)cn2)cc1` were, in that order, 7200 nM, 1500 nM and < 3 nM.
Turning to `CCCc1ccc(C(=O)N[C@@H](CC(C)C)C(=O)NCCNc2ccc(OC)cc2)cc1`, the IC50 is 1200 nM at Cathepsin S, < 30 nM at Procathepsin L and < 3 nM on Cathepsin K.
As usually defined, the Ki is the dissociation constant of the complex between target and ligand, obtained from inhibition or displacement. As for `COc1ccc(NCCNC(=O)[C@H](CC(C)C)NC(=O)c2ccc(OCc3ccccc3)cc2)cc1`, the values for the IC50 on Cathepsin S, on Procathepsin L and on Cathepsin K were 9500 nM, > 10000 nM and 6 nM, respectively. Further, the Ki in experiment [1] was found to be 15 nM.
In the case of `COc1ccc(NCCNC(=O)[C@H](CC(C)C)NC(=O)c2ncn(-c3cccc(Cl)c3Cl)n2)cc1`, the figures for the IC50 on Cathepsin S, at Procathepsin L and at Cathepsin K were 190 nM, > 10000 nM and 9 nM, respectively. Besides, in experiment [1], the Ki worked out at 11 nM.
